Bioassay records deposited in PubChem by Broad Institute.
DYRK1A inh: blocks rat Dyrk1A kinase activity. ADP-Glo luminescence, NFATc1 peptide. Q63470. inhibition, % at 12.5 µM. AID 504441. hit rate 0.43% among 310,000; in the data active means inhibition above about 50%;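 further: plate controls were vehicle with enzyme for no effect and no enzyme for full effect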
CAL PDZ FP-1: human CAL PDZ-peptide interaction inhibition | purified CAL PDZ, TMR-peptide fluorescence polarization, 1 h | Q9HD26 | inhibition, % at 20 µM | hit rate 0.02% among 330,000 | AID 504414;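 active means highest replicate inhibition of at least 40%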;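 further: plate controls were DMSO neutral control wells for no effect and unlabeled competitor peptide control wells for full effect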
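Read-out basis: mP drop reported as inhibition | Assay system: Tagged CAL PDZ protein CerCALP, purified | Benchmarks: Unlabelled peptide for full inhibition, DMSO wells as neutral | Schedule: 1 h incubation at room temperature before polarization reading | Buffer or medium: Sodium phosphate/NaCl buffer pH 7.4 with TCEP, IgG, Thesit | Doses: Single point, 20 µM | Measured by: Fluorescence polarization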
CAL PDZ FP-2: CAL PDZ (human) peptide binding inhibition | purified CAL PDZ, TMR-peptide fluorescence polarization, 1 h | Q9HD26 | hit rate 0.92% among 300,000 | AID 602252 | inhibition, % at 24.9 µM;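 active means mean inhibition of at least 30% with at least half of replicates also reaching 30%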;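 further: 0% = DMSO neutral control and 100% = excess unlabeled competitor peptide PRC23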
Rtt109 HAT inh: C. albicans Rtt109 histone acetyltransferase inhibition; Q5AAJ8; purified Rtt109/Vps75, ThioGlo CoA-SH fluorescence, 4 h; inhibition, % at 34.9 µM; hit rate 0.16% among 330,000; AID 540336;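 active means inhibition of at least 50% in every replicate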
Target sequence (Q5AAJ8 whole entry, looked up): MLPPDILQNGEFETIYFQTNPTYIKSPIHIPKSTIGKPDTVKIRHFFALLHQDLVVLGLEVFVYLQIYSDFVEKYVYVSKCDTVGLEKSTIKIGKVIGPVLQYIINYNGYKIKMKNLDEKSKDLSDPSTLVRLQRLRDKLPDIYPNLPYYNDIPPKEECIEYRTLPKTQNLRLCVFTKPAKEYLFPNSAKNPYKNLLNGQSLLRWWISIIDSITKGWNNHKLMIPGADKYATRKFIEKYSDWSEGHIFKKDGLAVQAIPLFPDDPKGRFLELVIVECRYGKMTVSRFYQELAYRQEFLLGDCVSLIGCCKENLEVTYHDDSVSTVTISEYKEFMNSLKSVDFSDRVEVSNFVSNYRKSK
ALR H2O2 inh: inhibitors of human sulfhydryl oxidase ALR; inhibition, % (concentration not given with the values); P55789; hit rate 3.8% among 290,000; purified ALR, DTT oxidation, H2O2 HRP-luminol luminescence;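 active means mean replicate inhibition above about 79%, with every replicate also reaching it, limit read from the data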
Dyrk1A artifact: interferes with ADP-Glo luciferase readout without Dyrk1A | shares compounds with DYRK1A inh | ADP-Glo luciferase artifact assay, no Dyrk1A, luminescence | AC50, µM (top dose mostly 12 µM), inactives show at the top dose activity change, negative = inhibition | 1,300 tested, under 10 active | AID 588348;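 active means fitted half-maximal dose AC50 no more than ten times the top valid tested dose, with luminescence dropping as dose rises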
Starred values were filed as active, the others as inactive; . = no result shown. Most compounds without a hit are left out; they make up all but 4.3% or so of the library.

SMILES | DYRK1A inh | CAL PDZ FP-1 | CAL PDZ FP-2 | Rtt109 HAT inh | ALR H2O2 inh | Dyrk1A artifact
COc1ccc2nc3c(cc2c1)c(NC(=O)C1CCCO1)nn3CC(C)C (stereo not drawn) | 79* | -1 | 0 | -44 | -36 | 10%
O=C(/C=C/c1ccco1)OCC(=O)c1cccc([N+](=O)[O-])c1 | 2 | -3 | -1 | 5 | . | .
CCCn1cnc2scc(-c3ccc(OC)cc3)c2c1=O | 60* | -2 | . | 0 | -2 | 3%
COc1ccc(Nc2nc(Cl)nc(NCCO)n2)cc1 | -1 | -1 | -2 | -2 | . | .
O=C(NCCC1=CCCCC1)C1CCC(CNS(=O)(=O)c2ccccc2)CC1 (stereo not drawn) | 3 | 0 | -3 | -17 | . | .
Clc1nnc(Cl)c2c1ncn2Cc1ccccc1 | 5 | -1 | 1 | . | 6 | .
COc1ccc2c(c1)CCc1cn[nH]c1-2 | 51* | -1 | 1 | 4 | -7 | 7%
Cc1cc(C)nc(Nc2n[nH]c(-c3cccc4ccccc34)n2)n1 | 0 | -2 | -1 | -2 | -1 | .
COc1ccc2c3c(ccc2c1)C(=O)/C(=C/O)CC3 | 63* | 1 | -3 | -8 | . | 9%
